Test results as given in PubChem BioAssay.
This is one part of the list. Values without a mark were called inactive. Calls of active or inactive are those of the source.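 The calls were made as follows, unless noted: active = inhibition above the primary screen's cutoff, its mean inhibition plus 3 SD (cut at about 35% in these data); inactive = the rest.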

How the values were obtained:
[1] = target: Glutathione S-transferase omega-1 (Homo sapiens) (UniProt P78417); experiment: recombinant GSTO1 blockers, retest – biochemical, fluorescence polarization, triplicate, counter-screen for RBBP9 inhibitor project, confirmation (AID 2176); conditions: recombinant GSTO1, probe fluorescence polarization; at 5.96 µM; stronger effect = higher value;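 also: loss of polarization as inhibitors block binding of rhodamine sulfonate ester activity probe; 0% = GSTO1 with DMSO and 100% = wells lacking GSTO1 enzyme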
Sequence of Glutathione S-transferase omega-1 (Homo sapiens) (P78417 whole entry, looked up): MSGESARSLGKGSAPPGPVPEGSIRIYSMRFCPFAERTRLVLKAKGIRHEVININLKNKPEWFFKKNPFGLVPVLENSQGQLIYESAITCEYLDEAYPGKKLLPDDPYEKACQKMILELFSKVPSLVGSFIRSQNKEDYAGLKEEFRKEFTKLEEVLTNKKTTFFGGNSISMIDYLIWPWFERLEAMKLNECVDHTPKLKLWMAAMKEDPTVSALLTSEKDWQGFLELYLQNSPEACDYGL

[2] = target: Platelet-activating factor acetylhydrolase IB subunit alpha1 (Homo sapiens) (UniProt Q15102); experiment: inhibition of PAF acetylhydrolase 1B subunit 3 – biochemical, fluorescence polarization, human, confirmation (AID 493032;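 active = average inhibition over triplicate runs above the hit cutoff set in the earlier primary screen, cut at about 25% in these data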;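 also: 0% = enzyme with DMSO and 100% = wells lacking PAFAH1B3 protein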); conditions: recombinant PAFAH1B3, FP-Rh activity-based probe, at 3.39 µM, stronger effect = higher value
Sequence of Platelet-activating factor acetylhydrolase IB subunit alpha1 (Homo sapiens) (Q15102 whole entry, looked up): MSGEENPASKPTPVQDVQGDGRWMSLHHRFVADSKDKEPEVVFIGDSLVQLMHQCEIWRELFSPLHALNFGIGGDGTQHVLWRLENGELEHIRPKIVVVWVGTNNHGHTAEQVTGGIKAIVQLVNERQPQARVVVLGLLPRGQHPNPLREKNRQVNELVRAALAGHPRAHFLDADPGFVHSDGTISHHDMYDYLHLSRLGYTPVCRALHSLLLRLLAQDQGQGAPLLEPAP

[3] = target: Serine protease HTRA1 (Homo sapiens) (UniProt Q92743); experiment: confirming inhibition of human HTRA1 – biochemical, fluorescence polarization, confirmation (AID 540248;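 active = mean inhibition over three repeats above a set limit taken from the earlier primary screen, cut at about 37% in these data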;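 also: 0% = HTRA1 with DMSO and 100% = wells lacking HTRA1; inhibitors block probe binding so polarization drops and inhibition rises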); conditions: recombinant HTRA1, FP-rhodamine activity-based probe, at 5.96 µM, stronger effect = higher value
[4] = target: (Lyso)-N-acylphosphatidylethanolamine lipase (Mus musculus) (UniProt Q8VD66); experiment: mouse ABHD4 hydrolase blockers, triplicate – biochemical, fluorescence polarization, confirmation (AID 720658;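 active = mean inhibition across replicates above the hit cutoff set in the primary screen, cut at about 30% in these data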); conditions: purified mABHD4, FP-Rh probe fluorescence polarization; at 8.92 µM; stronger effect = higher value
Sequence of (Lyso)-N-acylphosphatidylethanolamine lipase (Mus musculus) (Q8VD66 whole entry, looked up): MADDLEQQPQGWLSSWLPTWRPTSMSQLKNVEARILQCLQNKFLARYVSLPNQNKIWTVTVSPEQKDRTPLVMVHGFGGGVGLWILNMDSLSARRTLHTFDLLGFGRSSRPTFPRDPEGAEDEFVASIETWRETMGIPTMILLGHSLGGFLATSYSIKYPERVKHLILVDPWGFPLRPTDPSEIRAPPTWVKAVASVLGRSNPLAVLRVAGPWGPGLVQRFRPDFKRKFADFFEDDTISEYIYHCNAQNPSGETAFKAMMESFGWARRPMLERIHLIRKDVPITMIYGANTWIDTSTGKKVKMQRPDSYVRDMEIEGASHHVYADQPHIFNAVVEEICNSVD
Outline: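 System: mouse wild-type ABHD4 enzyme; also added: Rhodamine-tagged fluorophosphonate probe FP-Rh; schedule: 45 min compound pretreatment plus 60 min FP-Rh labeling, 25 °C; detection: fluorescence polarization, excitation 525 nm, emission 598 nm; control set: S159A mutant ABHD4 plus DMSO as 100%, wild-type plus DMSO 0%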

How did the inhibition [1] turn out when `O=C1Nc2c(Br)cc(Br)cc2C1(O)N1CCOCC1` (centres undefined) was run?
Its inhibition is 25.2%.

And the inhibition [2]?
The inhibition was 8.59%.

How did the inhibition [1] turn out when `Cc1ccc(C(=O)N/N=C/c2sc(=O)n(Cc3cccc(C(=O)O)c3)c2Cl)cc1` was run?
Its inhibition is 48.3% (active).

Which inhibition [1] does the source give for `O=C(O)c1cccc(NC(=S)N/N=C/c2c[nH]c3ccccc23)c1` here?
The inhibition was 54.5% (active).

For `Oc1ccc(CNc2ccccc2O)cc1`, which inhibition [1] is on record?
The inhibition was 21.7%.

And the inhibition [3]?
Its inhibition is 29%.

And the inhibition [4]?
Its inhibition is 37.2% (active).

For `Cc1ccc(SCC2=NNC(=O)C2)cc1`, which inhibition [1] is on record?
The inhibition was 11.5%.

With `COC(=O)c1ccc(CSc2nncn2N)cc1` as the molecule, how does the inhibition [1] read?
Its inhibition is 1.78%.
